Results reported in ChEMBL document CHEMBL3352325, “Synthesis and biological evaluation of novel aniline-derived asiatic acid derivatives as potential anticancer agents” (Eur J Med Chem, 2014).

Assays:
[1] = system: HeLa; assay: Cytotoxicity against human HeLa cells after 48 hrs by MTT assay; assay type: functional, cell-based
Outline: (§1)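 Cells grown in medium with 10% heat-inactivated FBS, 5% CO2, 37 °C. Compounds given in medium with 1% DMSO at 1.25–20 graded concentrations; 1% DMSO medium served as control. MTT (5 mg/mL) added, formazan dissolved in DMSO, absorbance read at 570/630 nm. Survival expressed relative to negative control. IC50 by Bliss method (n=5), at least three independent experiments, mean ± SD.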

[2] = Cytotoxicity against human SMMC-7404 cells after 48 hrs by MTT assay; assay type: functional, cell-based; conditions: SMMC-7404, 48 h; outline: as §1
[3] = system: HUVEC; assay: Cytotoxicity against human HUVEC cells after 48 hrs by MTT assay; assay type: cell-based; outline: as §1
[4] = system: NCI-H460; assay: Cytotoxicity against human NCI-H460 cells after 48 hrs by MTT assay; assay type: functional, cell-based; conditions: NCI-H460, 48 h; outline: as §1
[5] = system: MGC-803; assay: Cytotoxicity against human MGC803 cells after 48 hrs by MTT assay; assay type: functional, cell-based; conditions: MGC-803, 48 h; outline: as §1
[6] = system: HepG2; assay: Cytotoxicity against human HepG2 cells after 48 hrs by MTT assay; assay type: functional, cell-based; conditions: HepG2, 48 h; outline: as §1

Row | SMILES | IC50 [1] [µM] | IC50 [2] [µM] | IC50 [3] [µM] | IC50 [4] [µM] | IC50 [5] [µM] | IC50 [6] [µM]
1 | C[C@H]1[C@H](C)CC[C@]2(C(=O)Nc3cccc(Cl)c3)CC[C@]3(C)C(=CC(=O)[C@@H]4[C@@]5(C)C[C@@H](O)[C@H](O)[C@@](C)(CO)[C@@H]5CC[C@]43C)[C@H]12 | 14.2 | 34.4 | > 100 | 24.4 | 19.4 | 11.6
2 | C[C@H]1[C@H](C)CC[C@]2(C(=O)Nc3ccc(Cl)cc3)CC[C@]3(C)C(=CC(=O)[C@@H]4[C@@]5(C)C[C@@H](O)[C@H](O)[C@@](C)(CO)[C@@H]5CC[C@]43C)[C@H]12 | 13.1 | 17.2 | > 100 | 12.8 | 22.5 | 29.8
3 | COc1ccccc1NC(=O)[C@]12CC[C@@H](C)[C@H](C)[C@H]1C1=CC(=O)[C@@H]3[C@@]4(C)C[C@@H](O)[C@H](O)[C@@](C)(CO)[C@@H]4CC[C@@]3(C)[C@]1(C)CC2 | 34.5 | 16.2 | > 100 | 18.4 | 19 | 10.9
4 | C[C@H]1[C@H](C)CC[C@]2(C(=O)Nc3ccc(Cl)c(Cl)c3)CC[C@]3(C)C(=CC(=O)[C@@H]4[C@@]5(C)C[C@@H](O)[C@H](O)[C@@](C)(CO)[C@@H]5CC[C@]43C)[C@H]12 | 12.4 | 17.2 | > 100 | 21.4 | 13.9 | 13.8
5 | Cc1ccc(NC(=O)[C@]23CC[C@@H](C)[C@H](C)[C@H]2C2=CC(=O)[C@@H]4[C@@]5(C)C[C@@H](O)[C@H](O)[C@@](C)(CO)[C@@H]5CC[C@@]4(C)[C@]2(C)CC3)cc1 | 32.5 | > 100 | > 100 | 30.2 | 14.6 | 22.6
6 | C[C@H]1[C@H](C)CC[C@]2(C(=O)Nc3ccc(F)cc3)CC[C@]3(C)C(=CC(=O)[C@@H]4[C@@]5(C)C[C@@H](O)[C@H](O)[C@@](C)(CO)[C@@H]5CC[C@]43C)[C@H]12 | 20.8 | > 100 | > 100 | 31.9 | 26.6 | > 100
7 | Cc1ccc(C)c(NC(=O)[C@]23CC[C@@H](C)[C@H](C)[C@H]2C2=CC(=O)[C@@H]4[C@@]5(C)C[C@@H](O)[C@H](O)[C@@](C)(CO)[C@@H]5CC[C@@]4(C)[C@]2(C)CC3)c1 | 16 | 15.7 | > 100 | 27.5 | 20.7 | 25.5
8 | COc1ccc(NC(=O)[C@]23CC[C@@H](C)[C@H](C)[C@H]2C2=CC(=O)[C@@H]4[C@@]5(C)C[C@@H](O)[C@H](O)[C@@](C)(CO)[C@@H]5CC[C@@]4(C)[C@]2(C)CC3)cc1 | > 100 | > 100 | > 100 | > 100 | 30.1 | 16.6
9 | C[C@H]1[C@H](C)CC[C@]2(C(=O)Nc3ccc(Br)cc3)CC[C@]3(C)C(=CC(=O)[C@@H]4[C@@]5(C)C[C@@H](O)[C@H](O)[C@@](C)(CO)[C@@H]5CC[C@]43C)[C@H]12 | 18.5 | > 100 | > 100 | 31.2 | 20.6 | 21.3
10 | Cc1cccc(NC(=O)[C@]23CC[C@@H](C)[C@H](C)[C@H]2C2=CC(=O)[C@@H]4[C@@]5(C)C[C@@H](O)[C@H](O)[C@@](C)(CO)[C@@H]5CC[C@@]4(C)[C@]2(C)CC3)c1 | 14.6 | 16.1 | > 100 | 21.8 | 21.2 | 19.4
11 | COc1cccc(NC(=O)[C@]23CC[C@@H](C)[C@H](C)[C@H]2C2=CC(=O)[C@@H]4[C@@]5(C)C[C@@H](O)[C@H](O)[C@@](C)(CO)[C@@H]5CC[C@@]4(C)[C@]2(C)CC3)c1 | 17.8 | 23.5 | > 100 | 23.1 | 24.3 | 8.89
12 | C[C@H]1[C@H](C)CC[C@]2(C(=O)O)CC[C@]3(C)C(=CC[C@@H]4[C@@]5(C)C[C@@H](O)[C@H](O)[C@@](C)(CO)[C@@H]5CC[C@]43C)[C@H]12 [ASIATIC ACID] | 37.3 | 40.8 | > 100 | 39.6 | 22.6 | 34.9
13 | Cc1cc(Br)ccc1NC(=O)[C@]12CC[C@@H](C)[C@H](C)[C@H]1C1=CC(=O)[C@@H]3[C@@]4(C)C[C@@H](O)[C@H](O)[C@@](C)(CO)[C@@H]4CC[C@@]3(C)[C@]1(C)CC2 | 15.7 | 17 | > 100 | 23.8 | 14.6 | 22.8
14 | O=c1[nH]cc(F)c(=O)[nH]1 [FLUOROURACIL] | – | 40.2 | – | – | – | 30
15 | C[C@H]1[C@H](C)CC[C@]2(C(=O)Nc3cccc4ccccc34)CC[C@]3(C)C(=CC(=O)[C@@H]4[C@@]5(C)C[C@@H](O)[C@H](O)[C@@](C)(CO)[C@@H]5CC[C@]43C)[C@H]12 | 14 | 20.4 | > 100 | 16.6 | 19.9 | 21.3
16 | C[C@H]1[C@H](C)CC[C@]2(C(=O)Nc3ccc(Br)c(F)c3)CC[C@]3(C)C(=CC(=O)[C@@H]4[C@@]5(C)C[C@@H](O)[C@H](O)[C@@](C)(CO)[C@@H]5CC[C@]43C)[C@H]12 | 9.71 | 17.4 | > 100 | 16.4 | 16 | 28.4
17 | C[C@H]1[C@H](C)CC[C@]2(C(=O)Nc3ccc(F)c(Cl)c3)CC[C@]3(C)C(=CC(=O)[C@@H]4[C@@]5(C)C[C@@H](O)[C@H](O)[C@@](C)(CO)[C@@H]5CC[C@]43C)[C@H]12 | 14.2 | 19.1 | > 100 | 24.2 | 14.1 | 19.4
18 | C[C@H]1[C@H](C)CC[C@]2(C(=O)Nc3ccccc3)CC[C@]3(C)C(=CC(=O)[C@@H]4[C@@]5(C)C[C@@H](O)[C@H](O)[C@@](C)(CO)[C@@H]5CC[C@]43C)[C@H]12 | 26.9 | > 100 | > 100 | 12.2 | > 100 | > 100
19 | Cc1ccc(NC(=O)[C@]23CC[C@@H](C)[C@H](C)[C@H]2C2=CC(=O)[C@@H]4[C@@]5(C)C[C@@H](O)[C@H](O)[C@@](C)(CO)[C@@H]5CC[C@@]4(C)[C@]2(C)CC3)cc1Cl | 16 | 20.6 | > 100 | 19.1 | 20.1 | 18.4
20 | C[C@H]1[C@H](C)CC[C@]2(C(=O)Nc3ccccc3F)CC[C@]3(C)C(=CC(=O)[C@@H]4[C@@]5(C)C[C@@H](O)[C@H](O)[C@@](C)(CO)[C@@H]5CC[C@]43C)[C@H]12 | 32.5 | 23.2 | > 100 | 61.6 | 19.9 | > 100
21 | C[C@H]1[C@H](C)CC[C@]2(C(=O)Nc3cccc(Br)c3)CC[C@]3(C)C(=CC(=O)[C@@H]4[C@@]5(C)C[C@@H](O)[C@H](O)[C@@](C)(CO)[C@@H]5CC[C@]43C)[C@H]12 | 16.2 | 22.4 | > 100 | 24.8 | 15.5 | 20.4
